≈ marks a conversion by molar mass, not a printed value.
Assays:
Bifidobacterium animalis [1] = test: Antimicrobial activity against Bifidobacterium animalis ATCC 27536; assay type: functional
How it was run: (§1)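 Broth microdilution in MRS plus 0.05% L-cysteine-HCl. Mid-log culture adjusted to OD650 0.1, giving about 2.5 × 10^4 to 5.0 × 10^4 CFU/well, then added to twofold serial dilutions of agent. Plates incubated anaerobically at 37°C for 18 h and read at OD650. MIC is the lowest concentration matching the uninoculated blank OD, taken as the median of four repeats.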

Bifidobacterium bifidum [2] = test: Antimicrobial activity against Bifidobacterium bifidum R0071; assay type: functional; how it was run: as §1
Bifidobacterium bifidum [3] = test: Antimicrobial activity against Bifidobacterium bifidum ATCC 15696; assay type: functional; how it was run: as §1
Bifidobacterium bifidum [4] = test: Antimicrobial activity against Bifidobacterium bifidum BB12; assay type: functional; how it was run: as §1
Bifidobacterium breve [5] = test: Antimicrobial activity against Bifidobacterium breve ATCC 15700; assay type: functional; how it was run: as §1
[6] = Antimicrobial activity against Bifidobacterium infantis ATCC 15697; assay type: functional, Bifidobacterium longum subsp. infantis; conditions: Bifidobacterium longum; how it was run: as §1
Bifidobacterium longum [7] = test: Antimicrobial activity against Bifidobacterium longum ATCC 15708; assay type: functional; how it was run: as §1
Bifidobacterium longum [8] = test: Antimicrobial activity against Bifidobacterium longum R0175; assay type: functional; how it was run: as §1
Bifidobacterium longum [9] = test: Antimicrobial activity against Bifidobacterium longum P/N 601377; assay type: functional; how it was run: as §1
[10] = tested on: Bifidobacterium pseudolongum; test: Antimicrobial activity against Bifidobacterium pseudolongum ATCC 25562; assay type: functional; how it was run: as §1
[11] = tested on: Bifidobacterium thermophilum; test: Antimicrobial activity against Bifidobacterium thermophilum ATCC 25866; assay type: functional; how it was run: as §1
Bifidobacterium breve [12] = test: Antimicrobial activity against Bifidobacterium breve R0070; assay type: functional; how it was run: as §1
Bifidobacterium animalis [13] = test: Antimicrobial activity against 60 min 1 M HCl-stressed Bifidobacterium animalis ATCC 27536 after 18 hrs; assay type: functional
How it was run: (§2)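 Mid-log MRS culture pelleted and resuspended in MRS broth brought to pH 2.0 with 1 M HCl, held anaerobically at 37°C for 60 min, then subcultured in MRS (pH 6.5) for 24 h anaerobically before MIC testing by broth microdilution (as for unstressed cells). Table footnote gives 18 h anaerobic regrowth after the stress. MIC is the median of four repetitions.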

Bifidobacterium bifidum [14] = test: Antimicrobial activity against 60 min 1 M HCl-stressed Bifidobacterium bifidum R0071 after 18 hrs; assay type: functional; how it was run: as §2
Bifidobacterium bifidum [15] = test: Antimicrobial activity against 60 min 1 M HCl-stressed Bifidobacterium bifidum BB12 after 18 hrs; assay type: functional; how it was run: as §2
Bifidobacterium breve [16] = test: Antimicrobial activity against 60 min 1 M HCl-stressed Bifidobacterium breve ATCC 15700 after 18 hrs; assay type: functional; how it was run: as §2
Bifidobacterium breve [17] = test: Antimicrobial activity against 60 min 1 M HCl-stressed Bifidobacterium breve R0070 after 18 hrs; assay type: functional; how it was run: as §2
[18] = Antimicrobial activity against 60 min 1 M HCl-stressed Bifidobacterium infantis ATCC 15697 after 18 hrs; assay type: functional, Bifidobacterium longum subsp. infantis; conditions: Bifidobacterium longum; how it was run: as §2
Bifidobacterium longum [19] = test: Antimicrobial activity against 60 min 1 M HCl-stressed Bifidobacterium longum ATCC 15707 after 18 hrs; assay type: functional; how it was run: as §2
Bifidobacterium longum [20] = test: Antimicrobial activity against 60 min 1 M HCl-stressed Bifidobacterium longum R0175 after 18 hrs; assay type: functional; how it was run: as §2
Bifidobacterium longum [21] = test: Antimicrobial activity against 60 min 1 M HCl-stressed Bifidobacterium longum P/N 601377 after 18 hrs; assay type: functional; how it was run: as §2
[22] = tested on: Bifidobacterium pseudolongum; test: Antimicrobial activity against 60 min 1 M HCl-stressed Bifidobacterium pseudolongum ATCC 25562 after 18 hrs; assay type: functional; how it was run: as §2
[23] = tested on: Bifidobacterium thermophilum; test: Antimicrobial activity against 60 min 1 M HCl-stressed Bifidobacterium thermophilum ATCC 25866 after 18 hrs; assay type: functional; how it was run: as §2
Bifidobacterium animalis [24] = test: Antimicrobial activity against 90 mins oxgall-stressed Bifidobacterium animalis ATCC 27536 after 18 hrs; assay type: functional
How it was run: (§3)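 Cells pelleted from mid-log MRS culture and resuspended in MRS (initial pH 6.5) with 0.3% (wt/vol) oxgall for 90 min anaerobically at 37°C. They were then regrown in MRS pH 6.5 for 24 h (footnote: 18 h) anaerobically and tested for MIC by the same broth microdilution assay. Median of four repetitions.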

Bifidobacterium bifidum [25] = test: Antimicrobial activity against 90 mins oxgall-stressed Bifidobacterium bifidum R0071 after 18 hrs; assay type: functional; how it was run: as §3
Bifidobacterium bifidum [26] = test: Antimicrobial activity against 90 mins oxgall-stressed Bifidobacterium bifidum ATCC 15696 after 18 hrs; assay type: functional; how it was run: as §3
Bifidobacterium bifidum [27] = test: Antimicrobial activity against 90 mins oxgall-stressed Bifidobacterium bifidum BB12 after 18 hrs; assay type: functional; how it was run: as §3
Bifidobacterium breve [28] = test: Antimicrobial activity against 90 mins oxgall-stressed Bifidobacterium breve ATCC 15700 after 18 hrs; assay type: functional; how it was run: as §3
Bifidobacterium breve [29] = test: Antimicrobial activity against 90 mins oxgall-stressed Bifidobacterium breve R0070 after 18 hrs; assay type: functional; how it was run: as §3
[30] = Antimicrobial activity against 90 mins oxgall-stressed Bifidobacterium infantis ATCC 15697 after 18 hrs; assay type: functional, Bifidobacterium longum subsp. infantis; conditions: Bifidobacterium longum; how it was run: as §3
Bifidobacterium longum [31] = test: Antimicrobial activity against 90 mins oxgall-stressed Bifidobacterium longum ATCC 15707 after 18 hrs; assay type: functional; how it was run: as §3
Bifidobacterium longum [32] = test: Antimicrobial activity against 90 mins oxgall-stressed Bifidobacterium longum ATCC 15708 after 18 hrs; assay type: functional; how it was run: as §3
Bifidobacterium longum [33] = test: Antimicrobial activity against Bifidobacterium longum ATCC 15707; assay type: functional; how it was run: as §1
Bifidobacterium longum [34] = test: Antimicrobial activity against 90 mins oxgall-stressed Bifidobacterium longum R0175 after 18 hrs; assay type: functional; how it was run: as §3
Bifidobacterium longum [35] = test: Antimicrobial activity against 90 mins oxgall-stressed Bifidobacterium longum P/N 601377 after 18 hrs; assay type: functional; how it was run: as §3
[36] = tested on: Bifidobacterium pseudolongum; test: Antimicrobial activity against 90 mins oxgall-stressed Bifidobacterium pseudolongum ATCC 25562 after 18 hrs; assay type: functional; how it was run: as §3
[37] = tested on: Bifidobacterium thermophilum; test: Antimicrobial activity against 90 mins oxgall-stressed Bifidobacterium thermophilum ATCC 25866 after 18 hrs; assay type: functional; how it was run: as §3
Bifidobacterium animalis [38] = test: Antimicrobial activity against 90 mins hydrogen peroxide-stressed Bifidobacterium animalis ATCC 27536 after 18 hrs; assay type: functional
How it was run: (§4)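 Stress applied for 90 min at 37°C under anaerobic conditions, using MRS (initial pH 6.5) containing H2O2 at each strain's own inhibitory concentration. The H2O2 level was set beforehand by microplate tolerance testing. Challenged cells were regrown in MRS for 24 h (footnote: 18 h) before MIC testing by broth microdilution. Median of four repetitions.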

Bifidobacterium bifidum [39] = test: Antimicrobial activity against 90 mins hydrogen peroxide-stressed Bifidobacterium bifidum R0071 after 18 hrs; assay type: functional; how it was run: as §4
Bifidobacterium bifidum [40] = test: Antimicrobial activity against 90 mins hydrogen peroxide-stressed Bifidobacterium bifidum BB12 after 18 hrs; assay type: functional; how it was run: as §4
Bifidobacterium breve [41] = test: Antimicrobial activity against 90 mins hydrogen peroxide-stressed Bifidobacterium breve ATCC 15700 after 18 hrs; assay type: functional; how it was run: as §4
Bifidobacterium breve [42] = test: Antimicrobial activity against 90 mins hydrogen peroxide-stressed Bifidobacterium breve R0070 after 18 hrs; assay type: functional; how it was run: as §4
Bifidobacterium longum [43] = test: Antimicrobial activity against 90 mins hydrogen peroxide-stressed Bifidobacterium longum ATCC 15707 after 18 hrs; assay type: functional; how it was run: as §4
Bifidobacterium longum [44] = test: Antimicrobial activity against 90 mins hydrogen peroxide-stressed Bifidobacterium longum ATCC 15708 after 18 hrs; assay type: functional; how it was run: as §4
Bifidobacterium longum [45] = test: Antimicrobial activity against 90 mins hydrogen peroxide-stressed Bifidobacterium longum R0175 after 18 hrs; assay type: functional; how it was run: as §4
Bifidobacterium longum [46] = test: Antimicrobial activity against 90 mins hydrogen peroxide-stressed Bifidobacterium longum P/N 601377 after 18 hrs; assay type: functional; how it was run: as §4
[47] = tested on: Bifidobacterium thermophilum; test: Antimicrobial activity against 90 mins hydrogen peroxide-stressed Bifidobacterium thermophilum ATCC 25866 after 18 hrs; assay type: functional; how it was run: as §4

SMILES: NC[C@@H]1O[C@H](O[C@H]2[C@@H](O)[C@H](O[C@@H]3[C@@H](O)[C@H](N)C[C@H](N)[C@H]3O[C@H]3O[C@H](CO)[C@@H](O)[C@H](O)[C@H]3N)O[C@@H]2CO)[C@H](N)[C@@H](O)[C@@H]1O [PAROMOMYCIN]
- MIC (Bifidobacterium animalis [1]): 250 µg/mL (≈ 406 µM)
- MIC (Bifidobacterium bifidum [2]): 250 µg/mL (≈ 406 µM)
- MIC (Bifidobacterium bifidum [3]): 250 µg/mL (≈ 406 µM)
- MIC (Bifidobacterium bifidum [4]): 250 µg/mL (≈ 406 µM)
- MIC (Bifidobacterium breve [5]): 250 µg/mL (≈ 406 µM)
- MIC [6]: 250 µg/mL (≈ 406 µM)
- MIC (Bifidobacterium longum [7]): 250 µg/mL (≈ 406 µM)
- MIC (Bifidobacterium longum [8]): 250 µg/mL (≈ 406 µM)
- MIC (Bifidobacterium longum [9]): 250 µg/mL (≈ 406 µM)
- MIC [10]: 250 µg/mL (≈ 406 µM)
- MIC [11]: 250 µg/mL (≈ 406 µM)
- MIC (Bifidobacterium breve [12]): 250 µg/mL (≈ 406 µM)
- MIC (Bifidobacterium animalis [13]): 500 µg/mL (≈ 812 µM)
- MIC (Bifidobacterium bifidum [14]): 250 µg/mL (≈ 406 µM)
- MIC (Bifidobacterium bifidum [15]): 125 µg/mL (≈ 203 µM)
- MIC (Bifidobacterium breve [16]): 125 µg/mL (≈ 203 µM)
- MIC (Bifidobacterium breve [17]): 250 µg/mL (≈ 406 µM)
- MIC [18]: 250 µg/mL (≈ 406 µM)
- MIC (Bifidobacterium longum [19]): 500 µg/mL (≈ 812 µM)
- MIC (Bifidobacterium longum [20]): 250 µg/mL (≈ 406 µM)
- MIC (Bifidobacterium longum [21]): 250 µg/mL (≈ 406 µM)
- MIC [22]: 250 µg/mL (≈ 406 µM)
- MIC [23]: 500 µg/mL (≈ 812 µM)
- MIC (Bifidobacterium animalis [24]): 125 µg/mL (≈ 203 µM)
- MIC (Bifidobacterium bifidum [25]): 125 µg/mL (≈ 203 µM)
- MIC (Bifidobacterium bifidum [26]): 500 µg/mL (≈ 812 µM)
- MIC (Bifidobacterium bifidum [27]): 250 µg/mL (≈ 406 µM)
- MIC (Bifidobacterium breve [28]): 250 µg/mL (≈ 406 µM)
- MIC (Bifidobacterium breve [29]): 125 µg/mL (≈ 203 µM)
- MIC [30]: 500 µg/mL (≈ 812 µM)
- MIC (Bifidobacterium longum [31]): 125 µg/mL (≈ 203 µM)
- MIC (Bifidobacterium longum [32]): 500 µg/mL (≈ 812 µM)
- MIC (Bifidobacterium longum [33]): 250 µg/mL (≈ 406 µM)
- MIC (Bifidobacterium longum [34]): 125 µg/mL (≈ 203 µM)
- MIC (Bifidobacterium longum [35]): 62.5 µg/mL (≈ 102 µM)
- MIC [36]: 500 µg/mL (≈ 812 µM)
- MIC [37]: 250 µg/mL (≈ 406 µM)
- MIC (Bifidobacterium animalis [38]): 500 µg/mL (≈ 812 µM)
- MIC (Bifidobacterium bifidum [39]): 125 µg/mL (≈ 203 µM)
- MIC (Bifidobacterium bifidum [40]): 500 µg/mL (≈ 812 µM)
- MIC (Bifidobacterium breve [41]): 500 µg/mL (≈ 812 µM)
- MIC (Bifidobacterium breve [42]): 250 µg/mL (≈ 406 µM)
- MIC (Bifidobacterium longum [43]): 500 µg/mL (≈ 812 µM)
- MIC (Bifidobacterium longum [44]): 250 µg/mL (≈ 406 µM)
- MIC (Bifidobacterium longum [45]): 250 µg/mL (≈ 406 µM)
- MIC (Bifidobacterium longum [46]): 125 µg/mL (≈ 203 µM)
- MIC [47]: 500 µg/mL (≈ 812 µM)
